Reference: PMC13154657 (Journal of Advanced Research, 2025)

Assays:
HT-29 cells = assay: Cell viability assay; type: cell-based; details: 100 μM, 24 h, CCK-8, N = 5
Procedure, shortened: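 HT-29 cells cultured in DMEM with 10 % FBS and 1 % penicillin/streptomycin at 37 °C, 5 % CO2. Seeded at 10,000 cells/well in 96-well plates and exposed to test compound or DMSO for 24 h at 37 °C. Viability read with CCK-8 per kit instructions; N = 5.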

[1] = within 60 min; cited from earlier work
[2] = system: DSS-induced experimental colitis; assay: DSS-induced experimental colitis model in mice; type: in vivo; details: DB07565 rectally daily
Procedure, shortened: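 Male C57BL/6 J mice, 7–8 weeks, randomised by weight into groups of six. Colitis induced with 3 % (w/v) DSS in drinking water for 7 days. Test compound dissolved in DMSO, diluted in PBS to 50 or 100 μM, given rectally at 100 µl/mouse daily. Oral 5-ASA 50 mg/kg daily as reference. Colons fixed in 4 % PFA and paraffin-embedded. 5 μm sections stained with H&E; immunofluorescence for Claudin-1, Occludin and ZO-1 at 4 ℃ overnight, 1 h secondary, DAPI 10 min.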

human P2Y14 receptor = molecular target: T1, human P2Y14 receptor (Homo sapiens, UniProt Q15391); assay: In vitro P2Y14R antagonistic activity; type: cell-based
T1 sequence (Q15391 1-338): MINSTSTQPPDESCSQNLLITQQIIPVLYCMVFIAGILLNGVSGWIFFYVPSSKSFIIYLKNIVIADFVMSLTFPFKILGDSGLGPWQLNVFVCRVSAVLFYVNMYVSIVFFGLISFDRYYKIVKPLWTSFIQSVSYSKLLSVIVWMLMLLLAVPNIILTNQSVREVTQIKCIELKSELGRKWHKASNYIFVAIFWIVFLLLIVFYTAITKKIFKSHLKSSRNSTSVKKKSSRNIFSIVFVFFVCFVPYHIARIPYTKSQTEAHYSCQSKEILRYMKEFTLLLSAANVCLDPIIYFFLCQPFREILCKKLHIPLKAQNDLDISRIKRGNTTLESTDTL
Procedure, shortened: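 hP2Y14-HEK293 cells (HEK293 stably expressing human P2Y14R) grown in DMEM with 10 % FBS and 1 % penicillin/streptomycin. Seeded at 10,000 cells/well in 384-well plates and preincubated 30 min at 37 °C with test compound or DMSO. Stimulated with UDPG; intracellular cAMP measured by cAMP-Glo luminescence on a plate reader. N = 3.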

- IC50 (human P2Y14 receptor): 1.58 nM
Structure (SMILES): O=C(O)CCC(=O)OC[C@@H](NC(=O)C(Cl)Cl)[C@H](O)c1ccc([N+](=O)[O-])cc1 [DB07565, Chloramphenicol succinate]
- cytotoxicity (cell viability) (HT-29 cells): low cytotoxicity
- degradation in intestinal fluid [1]: less than 10%
- histopathological analysis of colon (H&E) ([2]; C57BL/6 J mice, 3 % DSS 7 days): mitigated DSS-induced tissue damage and inflammatory cell infiltration in the colon
- gut barrier function, immunofluorescence of tight junction proteins (Claudin-1, Occludin, ZO-1) ([2]; colon tissue of DSS-treated mice): markedly enhanced gut barrier function
